The values that follow come from ChEMBL document CHEMBL3822375, “Preclinical Characterization of 3β-(N-Acetyl l-cysteine methyl ester)-2aβ,3-dihydrogaliellalactone (GPA512), a Prodrug of a Direct STAT3 Inhibitor for the Treatment of Prostate Cancer” (J Med Chem, 2016).

The source made the active and inactive calls. The calls are words filed in the database; no cut-off is given here.

Data set [1] is described as follows: Antiproliferative activity against human DU145 cells after 72 hrs by WST-1 proliferation assay. The class given is functional, cell-based. To be noted: DU-145, 72 h. The gist of the method: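 Cells in RPMI-1640 (DU145, LNCaP, LNCaP-IL6+) or HAM's F-12 (PC3) with 10% FBS. DU145 and LNCaP-IL6+ seeded at 2 000 cells/well, LNCaP and PC3 at 5 000 cells/well, adhered 24 h, then exposed to compound for 72 h. WST-1 absorbance read at 450 nm with 630 nm reference. Background subtracted; expressed as percent of untreated cells.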

The test system of a further data set is Plasma. Nature of the data set: Half life in human plasma assessed as formation of galiellalactone at 5 uM by LC-MS/MS analysis. The class given is ADME, cell-free. The gist of the method: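 Plasma of each species incubated at 37 °C with compound at 5 µM initial, 1% DMSO, n=2. Simvastatin and eucatropine run as controls. Aliquots taken at 0, 5, 15, 30 and 60 min and quenched with acetonitrile containing internal standard, then analysed by LC-MS/MS.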

In data set [2] the test system is Mus musculus. Nature of the data set: Cmax in mouse plasma assessed as galiellalactone level at 40 mg/kg, po by LC-MS/MS analysis. The class given is ADME, organism-based. Details: dose 40 mg/kg, route oral. Conditions: in vivo. An outline of the steps: (§1)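 Single dose to mice; oral, iv or ip as listed, in 5% DMSO/50 mM citrate buffer pH 4.0 (dosing solutions 0.5, 2 or 5 mg/mL). Oral dosing at 20 mL/kg. Terminal blood under barbiturate anaesthesia at eight time-points to 8 h, n=3 mice per time-point, EDTA plasma. Acetonitrile precipitation with internal standard, LC-MS/MS against plasma calibration lines. Non-compartmental analysis on mean data, trapezoidal AUC.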

The test system of data set [3] is Mus musculus. As to the kind of experiment: Tmax in mouse plasma assessed as galiellalactone level at 40 mg/kg, po by LC-MS/MS analysis. The class given is ADME, organism-based. Conditions: in vivo.
For data set [4], the system named is Mus musculus. Nature of the data set: Apparent half life in mouse plasma assessed as galiellalactone level at 40 mg/kg, po by LC-MS/MS analysis. The class given is ADME, organism-based. Conditions: in vivo. The gist of the method: as §1
Data set [5] concerns Mus musculus. As to the kind of experiment: Cmax in mouse plasma assessed as galiellalactone level at 100 mg/kg, po by LC-MS/MS analysis. The class given is ADME, organism-based. More on the design: dose 100 mg/kg, route oral. Conditions: in vivo. An outline of the steps:
as §1

In data set [6] the test system is Mus musculus. As to the kind of experiment: Tmax in mouse plasma assessed as galiellalactone level at 100 mg/kg, po by LC-MS/MS analysis. Conditions: in vivo. The class given is ADME, organism-based.
Data set [7] deals with Mus musculus. As to the kind of experiment: AUC (0 to t) in mouse plasma assessed as galiellalactone level at 100 mg/kg, po by LC-MS/MS analysis. The class given is ADME, organism-based. Conditions: in vivo. The gist of the method:
as §1

For data set [8], the system named is Mus musculus. Nature of the data set: AUC (0 to infinity) in mouse plasma assessed as galiellalactone level at 100 mg/kg, po by LC-MS/MS analysis. The class given is ADME, organism-based. More on the design: dose 100 mg/kg, time infinity, route oral. Conditions: in vivo. The gist of the method:
as §1

Data set [9] concerns Hepatocyte. Nature of the data set: Prodrug conversion in mouse hepatocytes assessed as formation of 3-beta-(N-Acetyl-L-cysteine)-2a-beta,3-dihydrogaliellalactone after 2 hrs by UPLC-MS analysis. The class given is ADME, cell-based. The gist of the method: (§2)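 Cryopreserved mouse hepatocytes incubated with an initial 10 µM test item (DMSO stock) in Celsis InVitro HI medium, pH 7.4, 37 °C. Cell viability checked by Trypan blue. Sampled at 0 and 120 min and stopped with an equal volume of acetonitrile. Analysed by UPLC/Q-TOF-MS.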

The subject of data set [10] is DU-145. Nature of the data set: Antitumor activity against human DU145 cells xenografted in NMRI mouse assessed as reduction of tumor growth rate at 40 mg/kg, po administered 5 times per week for 4 weeks measured on day 26 and day 29 relative to vehicle-treated control. The class given is functional, organism-based. An outline of the steps:
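NMRI-nude male mice given 1.5 million DU145 cells s.c. in the flank. After four weeks, split into two groups of ten. Oral gavage with compound at 40 mg/kg or vehicle (50 mM citrate pH 4.0, 2% DMSO), daily five times per week for four weeks. Caliper measurement twice weekly; volume = width × length × height × 0.52.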
In general terms: Xenograft models place foreign cells or tissue in a host animal.

Data set [11] deals with Mus musculus. As to the kind of experiment: Toxicity in NMRI mouse xenografted with human DU145 cells assessed as weight loss at 40 mg/kg, po administered 5 times per week for 4 weeks measured on day 26 and day 29. Conditions: in vivo, 672 h. The class given is organism-based, DU-145. An outline of the steps: (§3)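 Male NMRI-nude mice, 20 in total, were given 1.5 million DU145 cells subcutaneously in the flank. After 4 weeks they were split into two groups of 10. Each group was gavaged with 40 mg/kg or with vehicle (50 mM citrate buffer pH 4.0, 2% DMSO) daily, 5 times per week for 4 weeks. Body weight, behaviour, side effects and survival were monitored, and tumours were measured twice weekly by caliper.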

Data set [12] concerns Mus musculus. As to the kind of experiment: Toxicity in NMRI mouse xenografted with human DU145 cells assessed as behavioral alterations at 40 mg/kg, po administered 5 times per week for 4 weeks measured on day 26 and day 29. The class given is organism-based, DU-145. Conditions: in vivo, 672 h. The gist of the method:
as §3

In data set [13] the test system is DU-145. As to the kind of experiment: Antiproliferative activity against human DU145 cells xenografted in NMRI nude mouse assessed as reduction in Ki67 ratio at 40 mg/kg, po administered 5 times per week for 4 weeks by Ki67 staining-based immunohistochemical analysis. The class given is functional, organism-based. The gist of the method:
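Tumours from the oral DU145 xenograft study were fixed in formaldehyde and sectioned. IHC used the EnVision Flex kit with anti-Ki67 and anti-pSTAT3 antibodies, imaged at 10× bright field. Ki67 scored as Ki67-positive cells over total cells.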

Data set [14] deals with Mus musculus. Nature of the data set: Toxicity in CD1 mouse assessed as change in body weight at 40 mg/kg, administered as single dose through oral gavage measured on day 4 (reference value: 34.68 +/- 4.71 g). The class given is organism-based. Conditions: in vivo.
Data set [15] concerns Mus musculus. As to the kind of experiment: Cmax in mouse plasma assessed as galiellalactone level at 10 mg/kg, po by LC-MS/MS analysis. To be noted: in vivo. More on the design: dose 10 mg/kg, route oral. The class given is ADME, organism-based. An outline of the steps:
as §1

The subject of data set [16] is Hepatocyte. As to the kind of experiment: Prodrug conversion in mouse hepatocytes assessed as galiellalactone formation of after 2 hrs by UPLC-MS analysis. The class given is ADME, cell-based. The gist of the method:
as §2

Data set [17] deals with Mus musculus. Nature of the data set: Toxicity in NMRI mouse xenografted with human DU145 cells assessed as mouse survival at 40 mg/kg, po administered 5 times per week for 4 weeks measured on day 26 and day 29. The class given is organism-based, DU-145. Conditions: in vivo, 672 h. The gist of the method:
as §3

A short description of data set [18]: Toxicity in CD1 mouse at 40 to 400 mg/kg, administered as single dose through oral gavage. The class given is organism-based. To be noted: in vivo. The gist of the method: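 Male CD1 mice, 7 weeks old (27.0–38.5 g), 5 per group, given one oral gavage dose of 40, 200 or 400 mg/kg as a solution in 50 mM citrate buffer pH 4.0 with 5% DMSO. Vehicle-only control group. Weighed at randomization, day 1 before dosing, day 4 and day 8 (study end). Clinical signs, clinical pathology and histopathology were assessed to set the MTD.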

The test system of data set [19] is Mus musculus. Nature of the data set: Toxicity in CD1 mouse assessed as effect on clinical signs at 40 to 400 mg/kg, administered as single dose through oral gavage. The class given is organism-based. To be noted: in vivo. An outline of the steps:
(§4)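 Male CD1 mice, 7 weeks old, 5 per group, given one oral gavage dose of 40, 200 or 400 mg/kg in 50 mM citrate buffer, pH 4.0, 5% DMSO, alongside a vehicle control group. Clinical signs, clinical pathology and histopathology were assessed, with the study ending on day 8.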

Data set [20] concerns Mus musculus. As to the kind of experiment: Toxicity in CD1 mouse assessed as effect on clinical pathological parameters at 40 to 400 mg/kg, administered as single dose through oral gavage. The class given is organism-based. Conditions: in vivo. The gist of the method:
as §4

Data set [21] relates to Mus musculus. As to the kind of experiment: Toxicity in CD1 mouse assessed as effect on histopathological parameters at 40 to 400 mg/kg, administered as single dose through oral gavage. The class given is organism-based. To be noted: in vivo. An outline of the steps:
as §4

In general, IC50 refers to the concentration needed to halve the response being measured. As usually defined, the Cmax is the maximum level reached in the sampled fluid or tissue. By Tmax is commonly meant the time from dosing to the highest level. `COC(=O)[C@H](CS[C@H]1C2C(=O)O[C@@H]3CC[C@H](C[C@@H]1C)[C@]23O)NC(C)=O` (some centres not stated) displayed an IC50 in [1] of 4.81 µM. Moreover, the t1/2 with Plasma is given as less than 5 min. The highest concentration (Cmax) came out at 3733 ng/mL in the data set on Mus musculus [2], 7478 ng/mL in the data set on Mus musculus [5] and 1893 ng/mL with Mus musculus [15]. In addition, the time to peak (Tmax) in the data set with Mus musculus [3] and in the data set with Mus musculus [6] was 15 min in each case. For the same molecule, in the data set on Mus musculus [4], the “t1/2(app)” value turned out to be 180 min. The AUCt with Mus musculus [7] amounted to 676 µg/mL/min. The AUC with Mus musculus [8] was found to be 679 µg/mL/min. Also, the Drug metabolism entry with Hepatocyte [9] and in the data set with Hepatocyte [16] was “metabolite_detected” in each case. Also, the inhibition result in the data set with DU-145 [10] and in the data set on DU-145 [13] was “Active” each time. The Activity result in the data set on Mus musculus [11] is reported as “Non-toxic”; in the data set on Mus musculus [12], “Non-toxic”; in the data set on Mus musculus [14], 33.68 g; with Mus musculus [17], “Non-toxic”; with Mus musculus [19], “Non-toxic”; with Mus musculus [20], “Non-toxic”. Moreover, in the data set on Mus musculus [21], the Activity result was “Non-toxic”. This molecule registered an MTD in data set [18] of 400 mg/kg.
